Measured values as given in publication PMC8038854 (Biochemical Journal, 2021).
Substitutions are numbered along the chain they refer to. Like-named read-outs stand apart in the source and are kept apart here. Peptide text beside a SMILES is read from it.

What was measured:
[1] = molecular target: Scribble PDZ1 Q808H (human) (UniProt Q14160); assay: ITC
[2] = molecular target: Scribble PDZ3 R1044Q (human) (UniProt Q14160); assay: ITC
[3] = molecular target: Scribble PDZ2 R896A (human) (UniProt Q14160); assay: ITC
[4] = molecular target: Scribble PDZ1 H793A (human) (UniProt Q14160); assay: ITC
Scribble PDZ1 H793A (human), sequence (Q14160 728-815 H793A): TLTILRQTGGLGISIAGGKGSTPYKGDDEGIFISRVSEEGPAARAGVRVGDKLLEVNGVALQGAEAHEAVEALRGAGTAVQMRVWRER

[5] = molecular target: Scribble PDZ1 Q808H (human) (UniProt Q14160); assay: ITC; remark: listed apart in the source
Scrib PDZ1 WT (728–815) = Scrib PDZ1 WT (728–815) (Homo sapiens, UniProt Q14160); assay: Isothermal titration calorimetry; type: binding
Scrib PDZ1 WT (728–815), sequence (Q14160 728-815): as the sequence (Q14160 728-815 H793A) above, with A66H counted along it
How it was run: (§1)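 Recombinant human Scribble PDZ domains (wild type or point mutant) were expressed in E. coli BL21(DE3) pLysS as GST or MBP fusions and purified. Synthetic 8-mer C-terminal PBM peptides, including a pan-PDZ positive-control peptide, were titrated into protein in 25 mM Hepes pH 7.5, 150 mM NaCl at 25°C. There were 20 injections spaced 180 s apart. KD came from a 1:1 model, with ±SD from at least three independent experiments.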

Scrib PDZ2 WT (860–950) = molecular target: T1, Scrib PDZ2 WT (860–950) (Homo sapiens, UniProt Q14160); assay: ITC of PBM peptides against Scrib PDZ2 WT; type: binding
T1 sequence (Q14160 860-950): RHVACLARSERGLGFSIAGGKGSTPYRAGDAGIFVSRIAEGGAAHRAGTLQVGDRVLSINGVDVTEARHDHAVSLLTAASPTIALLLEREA
How it was run: as §1

[6] = molecular target: T2, Scrib PDZ3 WT (1002–1094) (Homo sapiens, UniProt Q14160); assay: ITC of PBM peptides against Scrib PDZ3 WT; type: binding
T2 sequence (Q14160 1002-1094): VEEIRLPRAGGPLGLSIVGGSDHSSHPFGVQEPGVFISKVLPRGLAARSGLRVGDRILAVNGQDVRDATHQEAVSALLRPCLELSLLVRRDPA
How it was run: as §1

Scrib PDZ3 R1044Q = molecular target: T3, Scrib PDZ3 R1044Q (Homo sapiens, UniProt Q14160, R1044Q); assay: ITC of PBM peptides against Scrib PDZ3 R1044Q; type: binding
T3 sequence (Q14160 1002-1094 R1044Q): T2 sequence (Q14160 1002-1094) with R43Q
How it was run: as §1

Scrib PDZ1 Q808H = Scrib PDZ1 Q808H (Homo sapiens, UniProt Q14160, Q808H); assay: ITC of PBM peptides against Scrib PDZ1 Q808H; type: binding
Scrib PDZ1 Q808H, sequence (Q14160 728-815 Q808H): as the sequence (Q14160 728-815 H793A) above, with A66H, Q81H counted along it
How it was run: as §1

Scribble PDZ2 R896A = molecular target: T4, Scribble PDZ2 R896A (human, UniProt Q14160 860-950, R896A); assay: ITC
T4 sequence (looked up): T1 sequence (Q14160 860-950) with R37A

Scribble PDZ1 H793A = Scribble PDZ1 H793A (human, UniProt Q14160 728-815, H793A); assay: ITC
Scribble PDZ1 H793A, sequence (Q14160 728-815 H793A): as the sequence (Q14160 728-815 H793A) above

Scribble PDZ3 P1043L = molecular target: T5, Scribble PDZ3 P1043L (human, UniProt Q14160 1002-1094, P1043L); assay: ITC
T5 sequence (looked up): T2 sequence (Q14160 1002-1094) with P42L

Scribble PDZ1 Q808H = Scribble PDZ1 Q808H (human, UniProt Q14160 728-815, Q808H); assay: ITC
Scribble PDZ1 Q808H, sequence (Q14160 728-815 Q808H): as the sequence (Q14160 728-815 H793A) above, with A66H, Q81H counted along it

Scribble PDZ3 R1044Q = molecular target: T6, Scribble PDZ3 R1044Q (human, UniProt Q14160 1002-1094, R1044Q); assay: ITC
T6 sequence (looked up): T2 sequence (Q14160 1002-1094) with R43Q

Scribble PDZ1 E814G = Scribble PDZ1 E814G (human, UniProt Q14160 728-815, E814G); assay: ITC
Scribble PDZ1 E814G, sequence (Q14160 728-815 E814G): as the sequence (Q14160 728-815 H793A) above, with A66H, E87G counted along it

Scribble PDZ2 H928A = molecular target: T7, Scribble PDZ2 H928A (human, UniProt Q14160 860-950, H928A); assay: ITC
T7 sequence (looked up): T1 sequence (Q14160 860-950) with H69A

Scribble PDZ1 Q808H (human), sequence (Q14160 728-815 Q808H): as the sequence (Q14160 728-815 H793A) above, with A66H, Q81H counted along it

**Q.** Which Kd [1] does the source give for beta-PIX C-terminal peptide here?
**A.** The Kd was 10.4 µM.

**Q.** And the Kd [2]?
**A.** The Kd was 14.1 µM.

**Q.** What about the Kd [3] of the same molecule?
**A.** Its Kd is 189 µM.

**Q.** And the Kd [4]?
**A.** The Kd was 62.8 µM.

**Q.** And the Kd [5]?
**A.** The Kd was 3.11 µM.

**Q.** For `CC(C)C[C@H](NC(=O)[C@@H](N)CCCNC(=N)N)C(=O)N[C@@H](CCC(N)=O)C(=O)N[C@@H](CO)C(=O)N[C@@H](CCC(=O)O)C(=O)N[C@H](C(=O)N[C@@H](CO)C(=O)N[C@H](C(=O)O)C(C)C)[C@@H](C)O` [Vangl2] (H-RLQSETSV-OH), which Kd (Scrib PDZ1 WT (728–815)) is on record?
**A.** Its Kd is 24.5 ± 3.9 µM.

**Q.** And the Kd (Scrib PDZ2 WT (860–950))?
**A.** Its Kd is 45.1 ± 4.92 µM.

**Q.** And the Kd [6]?
**A.** The Kd was 40.2 ± 3.92 µM.

**Q.** And the Kd (Scrib PDZ3 R1044Q)?
**A.** The Kd was 20.9 ± 4.67 µM.

**Q.** What about the Kd (Scrib PDZ1 Q808H) of the same molecule?
**A.** Its Kd is 10.4 ± 0.27 µM.

**Q.** Which Kd [2] does the source give for APC C-terminal peptide here?
**A.** Its Kd is 27.4 µM.

**Q.** What about the Kd [3] of the same molecule?
**A.** Its Kd is 30.6 µM.

**Q.** What about the Kd [5] of the same molecule?
**A.** The Kd was 6.06 µM.

B1: Vangl2 C-terminal PBM peptide (RLQSETSV) (peptide)
peptide: RLQSETSV
**Q.** For B1, which Kd (Scribble PDZ2 R896A) is on record?
**A.** The Kd was 26.7 µM.

**Q.** What about the Kd (Scribble PDZ1 H793A) of the same molecule?
**A.** The Kd was 29.9 µM.

B2: superpeptide (synthetic pan-PDZ binding peptide) (peptide)
peptide: RSWFETWV
**Q.** What does the source list for B2?
**A.** Kd (Scribble PDZ2 R896A): 7.8 µM; Kd (Scribble PDZ3 P1043L): 9.75 µM; Kd (Scribble PDZ1 Q808H): 2.73 µM; Kd (Scribble PDZ3 R1044Q): 7.22 µM; Kd (Scribble PDZ1 H793A): 2.18 µM; Kd (Scribble PDZ1 E814G): 2.36 µM; Kd (Scribble PDZ2 H928A): 27.7 µM
